Assays:
[1] = system: Mus musculus; test: The maximum tolerated dose described as the highest single intraperitoneal dose which did not produce severe or persistent clinical signs or death of the adult non-tumor bearing mice within 24 hours.; assay type: functional
Procedure, shortened: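 Adult non-tumor-bearing mice received escalating single ip doses of compound, dissolved fresh in 0.1 M phosphate-buffered saline, pH 7.4, at 0.02 mL/g body weight.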

[2] = system: V79 cells (Cricetulus griseus); test: In vitro concentration of gamma-radiation to give an enhancement ratio of 1.6 when compared to control V79.
[3] = system: V79; test: Reduction of optical density by 50% compared to controls when assay was performed under nitrogen in Hypoxic V79 Cells.; assay type: functional, Cricetulus griseus
Procedure, shortened: (§1)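 V79 cells were tested in an MTT assay, with incubations run under air or under nitrogen. Optical density was taken as proportional to the number of viable cells at the end of incubation. C50 is the concentration lowering optical density by 50% versus controls. The ratio is C50(AIR)/C50(N2).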

[4] = The ratio of C50(AIR) to that of C50(N2).; assay type: functional; procedure, shortened: as §1
[5] = system: V79; test: Reduction of optical density by 50% compared to controls when assay was performed under air in […] V79 Cells.; assay type: functional, Cricetulus griseus; procedure, shortened: as §1
[6] = system: V79; test: Compound was evaluated for its concentration to reduce the optical density by 50% compared to controls when assay was performed under air in […] V79 Cells; assay type: functional, Cricetulus griseus; procedure, shortened: as §1
[7] = In vivo radiosensitization of KHT tumors in mice by administration at a dose of 0.17 mmol/kg intraperitoneally. The optimum time interval between injection and irradiation of tumor was 60 minutes.; assay type: ADME, organism-based; conditions: mouse, ip, 1 h
[8] = In vivo radiosensitization of KHT tumors in mice by administration at a dose of 0.34 mmol/kg intraperitoneally. The optimum time interval between injection and irradiation of tumor was 30 minutes.; assay type: ADME, organism-based; conditions: mouse, ip, 0.5 h
[9] = In vivo radiosensitization of KHT tumors in mice by administration at a dose of 0.38 mmol/kg intraperitoneally. The optimum time interval between injection and irradiation of tumor was 60 minutes.; assay type: ADME, organism-based; conditions: mouse, ip, 1 h

SMILES	MTD [1]	Activity [2]	C50 [3]	Ratio [4]	C50 [5]	C50 [6]	Surviving fraction [7]	Surviving fraction [8]	Surviving fraction [9]
Cc1sc(C(=O)NCCCN2CCCC2)cc1[N+](=O)[O-].Cl	0.24 mM/kg	0.03 mM							
Br.O=[N+]([O-])c1nccn1CC(O)CNCCBr (stereo unspecified)	1 mM/kg	0.1 mM	0.09 mM	26	2.3 mM				
O=C(/C=C/c1ccc([N+](=O)[O-])s1)NCC1CO1 (stereo unspecified)		0.05 mM	0.08 mM	1	0.08 mM				
C=CCNC(=O)c1ccc([N+](=O)[O-])s1		0.08 mM	0.11 mM	2.5		0.3 mM			
COCC(O)Cn1ccnc1[N+](=O)[O-] (stereo unspecified) [MISONIDAZOLE]	4 mM/kg	0.6 mM	4 mM		45 mM				
Cc1cc(CC2CO2)sc1[N+](=O)[O-] (stereo unspecified)		0.06 mM	0.045 mM	1.3	0.065 mM				
Cl.O=C(NCCN1CCCCC1)c1ccc([N+](=O)[O-])o1	0.17 mM/kg	0.01 mM	0.016 mM	3	0.05 mM		0.0022		
O=C(NCC1CO1)c1ccc([N+](=O)[O-])s1 (stereo unspecified)		0.05 mM	0.15 mM	1	0.15 mM				
Cc1sc(C(=O)NCC2CO2)cc1[N+](=O)[O-] (stereo unspecified)		0.2 mM	0.4 mM	0.9	0.35 mM				
Cc1sc(C(=O)NCCN(C)C)cc1[N+](=O)[O-].Cl	0.34 mM/kg	0.1 mM						0.005	
Cc1sc(C(=O)NCCN2CCOCC2)cc1[N+](=O)[O-].Cl	0.34 mM/kg	1 mM	2.5 mM	1	2.5 mM				
COC(=O)[C@H](CCCCN)NC(=O)c1cc([N+](=O)[O-])c(C)s1.Cl	0.34 mM/kg	0.05 mM	0.35 mM	1	0.35 mM				
O=[N+]([O-])c1nccn1CC(O)CN1CC1 (stereo unspecified)	0.38 mM/kg	0.1 mM	0.0045 mM	67	0.3 mM				0.00083
Cc1sc(C(=O)NCCN2CCCCC2)cc1[N+](=O)[O-].Cl	<0.34 mM/kg	0.07 mM	0.8 mM	2.3	1.8 mM				

— ChEMBL document CHEMBL1125578, “Synthesis of a series of nitrothiophenes with basic or electrophilic substituents and evaluation as radiosensitizers and as bioreductively activated cytotoxins” (J Med Chem, 1991)
